Measured values from ChEMBL document CHEMBL1795205, “The new 5- or 6-azapyrimidine and cyanuric acid derivatives of l-ascorbic acid bearing the free C-5 hydroxy or C-4 amino group at the ethylenic spacer: CD-spectral absolute configuration determination and biological activity evaluations” (Eur J Med Chem, 2011).

What was measured:
HeLa [1] = experiment: Induction of cell cycle arrest in human HeLa cells assessed as accumulation at G1 phase at 5 uM after 24 hrs by flow cytometry relative to control; assay type: functional
Method in brief: (§1)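 Cells were seeded at 3×10⁵ per well in 6-well plates and treated after overnight incubation for 24 and 48 h. They were trypsinized, washed three times in PBS, fixed in cold ethanol and stored at −20 °C. Pellets were washed twice in PBS and treated with RNase A at 37 °C for 15 min, then stained with PI for 30 min in the dark. DNA content was measured by flow cytometry.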

HeLa [2] = experiment: Induction of cell cycle arrest in human HeLa cells assessed as accumulation at G2/M phase at 5 uM after 24 hrs by flow cytometry relative to control; assay type: functional; method in brief: as §1
HeLa [3] = experiment: Induction of cell cycle arrest in human HeLa cells assessed as accumulation at S phase at 5 uM after 24 hrs by flow cytometry relative to control; assay type: functional; method in brief: as §1
HeLa [4] = experiment: Induction of cell cycle arrest in human HeLa cells assessed as accumulation at subG1 phase at 5 uM after 24 hrs by flow cytometry relative to control; assay type: functional; method in brief: as §1
HeLa [5] = experiment: Induction of cell cycle arrest in human HeLa cells assessed as accumulation at G1 phase at 5 uM after 48 hrs by flow cytometry relative to control; assay type: functional; method in brief: as §1
HeLa [6] = experiment: Induction of cell cycle arrest in human HeLa cells assessed as accumulation at G2/M phase at 5 uM after 48 hrs by flow cytometry relative to control; assay type: functional; method in brief: as §1
HeLa [7] = experiment: Induction of cell cycle arrest in human HeLa cells assessed as accumulation at S phase at 5 uM after 48 hrs by flow cytometry relative to control; assay type: functional; method in brief: as §1
HeLa [8] = experiment: Induction of cell cycle arrest in human HeLa cells assessed as accumulation at subG1 phase at 5 uM after 48 hrs by flow cytometry relative to control; assay type: functional; method in brief: as §1
HeLa [9] = experiment: Cytostatic activity against human HeLa cells assessed as inhibition of cell proliferation after 72 hrs by MTT assay; assay type: functional, cell-based
Method in brief: (§2)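 Monolayer cells grown in DMEM with 10% FBS were seeded on day 0 at 3000–6000 cells/well, set by each line's doubling time. Agents were added the next step in five 10-fold dilutions (0.01–100) for 72 h, with DMSO ≤0.1% and a solvent control. MTT absorbance was converted to percentage growth versus untreated wells on the same plate. Where all PGs exceeded 50, the top concentration was reported as ">". ANOVA/Tukey, p<0.05.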

MCF7 [10] = experiment: Cytostatic activity against human MCF7 cells assessed as inhibition of cell proliferation after 72 hrs by MTT assay; assay type: functional, cell-based; conditions: MCF7, 72 h; method in brief: as §2
HepG2 = experiment: Cytostatic activity against human HepG2 cells assessed as inhibition of cell proliferation after 72 hrs by MTT assay; assay type: functional, cell-based; conditions: HepG2, 72 h; method in brief: as §2
SW-620 = experiment: Cytostatic activity against human SW620 cells assessed as inhibition of cell proliferation after 72 hrs by MTT assay; assay type: functional, cell-based; conditions: SW-620, 72 h; method in brief: as §2
MIA PaCa-2 = experiment: Cytostatic activity against human MIAPaCa2 cells assessed as inhibition of cell proliferation after 72 hrs by MTT assay; assay type: functional, cell-based; conditions: MIA PaCa-2, 72 h; method in brief: as §2
WI-38 = experiment: Cytotoxicity against human WI38 cells assessed as inhibition of cell proliferation after 72 hrs by MTT assay; assay type: cell-based; conditions: WI-38, 72 h; method in brief: as §2
HeLa [11] = experiment: Induction of cell cycle arrest in human HeLa cells assessed as accumulation at G1 phase at 10 uM after 24 hrs by flow cytometry (reference value: 44.8 +/- 11.2%); assay type: functional; method in brief: as §1
HeLa [12] = experiment: Induction of cell cycle arrest in human HeLa cells assessed as accumulation at G2/M phase at 10 uM after 24 hrs by flow cytometry (reference value: 10.9 +/- 2.6%); assay type: functional; method in brief: as §1
HeLa [13] = experiment: Induction of cell cycle arrest in human HeLa cells assessed as accumulation at S phase at 10 uM after 24 hrs by flow cytometry (reference value: 44.4 +/- 8.7%); assay type: functional; method in brief: as §1
HeLa [14] = experiment: Induction of cell cycle arrest in human HeLa cells assessed as accumulation at subG1 phase at 10 uM after 24 hrs by flow cytometry (reference value: 0.49 +/- 0.2%); assay type: functional; method in brief: as §1
HeLa [15] = experiment: Induction of cell cycle arrest in human HeLa cells assessed as accumulation at G1 phase at 10 uM after 48 hrs by flow cytometry (reference value: 56.1 +/- 0.1%); assay type: functional; method in brief: as §1
HeLa [16] = experiment: Induction of cell cycle arrest in human HeLa cells assessed as accumulation at G2/M phase at 10 uM after 48 hrs by flow cytometry (reference value: 3.25 +/- 0.1%); assay type: functional; method in brief: as §1
HeLa [17] = experiment: Induction of cell cycle arrest in human HeLa cells assessed as accumulation at S phase at 10 uM after 48 hrs by flow cytometry (reference value: 40.6 +/- 0.1%); assay type: functional; method in brief: as §1
HeLa [18] = experiment: Induction of cell cycle arrest in human HeLa cells assessed as accumulation at subG1 phase at 10 uM after 48 hrs by flow cytometry (reference value: 0.16 +/- 0.01%); assay type: functional; method in brief: as §1
MCF7 [19] = experiment: Induction of cell cycle arrest in human MCF7 cells assessed as accumulation at G1 phase at 5 uM after 24 hrs by flow cytometry (reference value: 50.7 +/- 3.1%); assay type: functional; method in brief: as §1
MCF7 [20] = experiment: Induction of cell cycle arrest in human MCF7 cells assessed as accumulation at G2/M phase at 5 uM after 24 hrs by flow cytometry (reference value: 15.9 +/- 2.7%); assay type: functional; method in brief: as §1
MCF7 [21] = experiment: Induction of cell cycle arrest in human MCF7 cells assessed as accumulation at S phase at 5 uM after 24 hrs by flow cytometry (reference value: 33.4 +/- 0.4%); assay type: functional; method in brief: as §1
MCF7 [22] = experiment: Induction of cell cycle arrest in human MCF7 cells assessed as accumulation at subG1 phase at 5 uM after 24 hrs by flow cytometry (reference value: 0.68 +/- 0.4%); assay type: functional; method in brief: as §1
MCF7 [23] = experiment: Induction of cell cycle arrest in human MCF7 cells assessed as accumulation at G1 phase at 10 uM after 24 hrs by flow cytometry (reference value: 50.7 +/- 3.1%); assay type: functional; method in brief: as §1
MCF7 [24] = experiment: Induction of cell cycle arrest in human MCF7 cells assessed as accumulation at G2/M phase at 10 uM after 24 hrs by flow cytometry (reference value: 15.9 +/- 2.7%); assay type: functional; method in brief: as §1
MCF7 [25] = experiment: Induction of cell cycle arrest in human MCF7 cells assessed as accumulation at S phase at 10 uM after 24 hrs by flow cytometry (reference value: 33.4 +/- 0.4%); assay type: functional; method in brief: as §1
MCF7 [26] = experiment: Induction of cell cycle arrest in human MCF7 cells assessed as accumulation at subG1 phase at 10 uM after 24 hrs by flow cytometry (reference value: 0.68 +/- 0.4%); assay type: functional; method in brief: as §1
MCF7 [27] = experiment: Induction of cell cycle arrest in human MCF7 cells assessed as accumulation at G1 phase at 5 uM after 48 hrs by flow cytometry (reference value: 52.3 +/- 6.1%); assay type: functional; method in brief: as §1
MCF7 [28] = experiment: Induction of cell cycle arrest in human MCF7 cells assessed as accumulation at G2/M phase at 5 uM after 48 hrs by flow cytometry (reference value: 6.82 +/- 0.3%); assay type: functional; method in brief: as §1
MCF7 [29] = experiment: Induction of cell cycle arrest in human MCF7 cells assessed as accumulation at S phase at 5 uM after 48 hrs by flow cytometry (reference value: 40.9 +/- 5.7%); assay type: functional; method in brief: as §1
MCF7 [30] = experiment: Induction of cell cycle arrest in human MCF7 cells assessed as accumulation at subG1 phase at 5 uM after 48 hrs by flow cytometry (reference value: 0.51 +/- 0.01%); assay type: functional; method in brief: as §1
MCF7 [31] = experiment: Induction of cell cycle arrest in human MCF7 cells assessed as accumulation at G1 phase at 10 uM after 48 hrs by flow cytometry (reference value: 52.3 +/- 6.1%); assay type: functional; method in brief: as §1
MCF7 [32] = experiment: Induction of cell cycle arrest in human MCF7 cells assessed as accumulation at G2/M phase at 10 uM after 48 hrs by flow cytometry (reference value: 6.82 +/- 0.3%); assay type: functional; method in brief: as §1
MCF7 [33] = experiment: Induction of cell cycle arrest in human MCF7 cells assessed as accumulation at S phase at 10 uM after 48 hrs by flow cytometry (reference value: 40.9 +/- 5.7%); assay type: functional; method in brief: as §1
MCF7 [34] = experiment: Induction of cell cycle arrest in human MCF7 cells assessed as accumulation at subG1 phase at 10 uM after 48 hrs by flow cytometry (reference value: 0.51 +/- 0.01%); assay type: functional; method in brief: as §1

Structure (SMILES): O=C1O/C(=C\Cn2ccc(NC(=O)c3ccccc3)nc2=O)C(OCc2ccccc2)=C1OCc1ccccc1
- Activity (HeLa [1]): 47.1%
- Activity (HeLa [2]): 13.1%
- Activity (HeLa [3]): 39.9%
- Activity (HeLa [4]): 0.04%
- Activity (HeLa [5]): 60.8%
- Activity (HeLa [6]): 2.8%
- Activity (HeLa [7]): 36.5%
- Activity (HeLa [8]): 0.27%
- IC50 (HeLa [9]): 7.2 µM
- IC50 (MCF7 [10]): 2.03 µM
- IC50 (HepG2): 1.98 µM
- IC50 (SW-620): > 100 µM
- IC50 (MIA PaCa-2): 24.2 µM
- IC50 (WI-38): 8.49 µM
- Activity (HeLa [11]): 37.9%
- Activity (HeLa [12]): 8.45%
- Activity (HeLa [13]): 53.7%
- Activity (HeLa [14]): 0.2%
- Activity (HeLa [15]): 52.3%
- Activity (HeLa [16]): 8.3%
- Activity (HeLa [17]): 39.5%
- Activity (HeLa [18]): 0.56%
- Activity (MCF7 [19]): 57.9%
- Activity (MCF7 [20]): 13.8%
- Activity (MCF7 [21]): 28.3%
- Activity (MCF7 [22]): 0.42%
- Activity (MCF7 [23]): 54.3%
- Activity (MCF7 [24]): 6.54%
- Activity (MCF7 [25]): 39.2%
- Activity (MCF7 [26]): 0.2%
- Activity (MCF7 [27]): 50.6%
- Activity (MCF7 [28]): 13.9%
- Activity (MCF7 [29]): 35.6%
- Activity (MCF7 [30]): 0.37%
- Activity (MCF7 [31]): 56.6%
- Activity (MCF7 [32]): 5.52%
- Activity (MCF7 [33]): 38%
- Activity (MCF7 [34]): 0.32%

Structure (SMILES): O=C1O[C@H]([C@@H](O)Cn2ccc(NC(=O)c3ccccc3)nc2=O)C(OCc2ccccc2)=C1OCc1ccccc1
- IC50 (HeLa [9]): 35.9 µM
- IC50 (MCF7 [10]): 4.79 µM
- IC50 (HepG2): 62.2 µM
- IC50 (SW-620): > 100 µM
- IC50 (MIA PaCa-2): > 100 µM
- IC50 (WI-38): 8.82 µM

Structure (SMILES): Nc1ccn(C[C@H](O)[C@H]2OC(=O)C(OCc3ccccc3)=C2OCc2ccccc2)c(=O)n1
- IC50 (HeLa [9]): > 100 µM
- IC50 (MCF7 [10]): 7.34 µM
- IC50 (HepG2): 44.3 µM
- IC50 (SW-620): > 100 µM
- IC50 (MIA PaCa-2): > 100 µM
- IC50 (WI-38): 53.9 µM

Structure (SMILES): O=C1O/C(=C\Cn2c(=O)[nH]c(=O)[nH]c2=O)C(OCc2ccccc2)=C1OCc1ccccc1
- IC50 (HeLa [9]): > 100 µM
- IC50 (MCF7 [10]): 17.8 µM
- IC50 (HepG2): 44.8 µM
- IC50 (SW-620): > 100 µM
- IC50 (MIA PaCa-2): 37.9 µM
